Laboratory results published in ChEMBL document CHEMBL1142770, “Structure-activity relationships of 1,3,5-triazine-2,4,6-triones as human gonadotropin-releasing hormone receptor antagonists” (Bioorg Med Chem Lett, 2005).

molecular target: T1, Gonadotropin-releasing hormone receptor (Homo sapiens, UniProt P30968); experiment: In vitro ability to inhibit des-Gly[125I-Tyr, DLeu, NMeLeu,Pro-NEt]-GnRH radioligand binding to the cloned human GnRH receptor stably expressed in HEK293 cells; assay type: cell-based; conditions: not given
T1 sequence (P30968 whole entry): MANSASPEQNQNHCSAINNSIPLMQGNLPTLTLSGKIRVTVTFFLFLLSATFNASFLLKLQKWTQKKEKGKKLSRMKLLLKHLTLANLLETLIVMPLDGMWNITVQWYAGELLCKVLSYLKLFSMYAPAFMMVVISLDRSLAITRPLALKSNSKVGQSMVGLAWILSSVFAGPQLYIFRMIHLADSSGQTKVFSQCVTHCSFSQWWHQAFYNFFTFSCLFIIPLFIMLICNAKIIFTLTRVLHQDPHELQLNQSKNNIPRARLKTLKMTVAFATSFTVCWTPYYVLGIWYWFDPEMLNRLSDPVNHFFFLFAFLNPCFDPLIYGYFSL
Method in brief: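 A standard antagonist on each plate controlled for plate-to-plate variation. Key compounds were run in three to eight independent experiments.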

Ki [nM]	Structure (SMILES)
11	COc1cccc(-n2c(=O)n(Cc3ccccc3F)c(=O)n(C[C@H](N)c3ccccc3)c2=O)c1F
66	COc1cccc(-n2c(=O)n(CCC(N)c3cccc(F)c3)c(=O)n(Cc3c(F)cccc3F)c2=O)c1 (centres undefined)
3	COc1cccc(-n2c(=O)n(Cc3c(F)cccc3C(F)(F)F)c(=O)n(C[C@H](N)c3ccccc3)c2=O)c1F
120	COc1cccc(-n2c(=O)n(Cc3c(F)cccc3F)c(=O)n(CC(N)c3ccccc3F)c2=O)c1 (centres undefined)
83	COc1cccc(-n2c(=O)n(CCC(N)c3ccc(F)cc3)c(=O)n(Cc3c(F)cccc3F)c2=O)c1 (centres undefined)
120	COc1ccccc1Cn1c(=O)n(C[C@H](N)c2ccccc2)c(=O)n(-c2cccc(OC)c2F)c1=O
29	COc1cccc(-n2c(=O)n(Cc3ccccc3C)c(=O)n(C[C@H](N)c3ccccc3)c2=O)c1F
20	COc1cccc(-n2c(=O)n(Cc3c(F)cccc3F)c(=O)n(CC(N)c3ccccc3F)c2=O)c1F (centres undefined)
75	COc1cccc(-n2c(=O)n(CCC(N)c3ccccc3C)c(=O)n(Cc3c(F)cccc3F)c2=O)c1 (centres undefined)
66	COc1cccc(-n2c(=O)n(Cc3cccnc3Cl)c(=O)n(C[C@H](N)c3ccccc3)c2=O)c1F
28	COc1cccc(-n2c(=O)n(Cc3c(F)cccc3F)c(=O)n(CC(CN)c3ccccc3)c2=O)c1 (centres undefined)
20	COc1cccc(-n2c(=O)n(Cc3ccccc3Cl)c(=O)n(C[C@H](N)c3ccccc3)c2=O)c1F
27	COc1cccc(-n2c(=O)n(CCC(N)c3cccs3)c(=O)n(Cc3c(F)cccc3F)c2=O)c1 (centres undefined)
620	COc1cccc(-n2c(=O)n(Cc3c(F)cccc3F)c(=O)n(CC(N)CC(C)C)c2=O)c1F (centres undefined)
5	COc1cccc(-n2c(=O)n(Cc3c(F)cccc3Cl)c(=O)n(C[C@H](N)c3ccccc3)c2=O)c1F
800	COc1cccc(-n2c(=O)n(CCC(N)c3ccccc3F)c(=O)n(Cc3c(F)cccc3F)c2=O)c1 (centres undefined)
24	COc1cccc(-n2c(=O)n(CC[C@H](N)c3ccccc3)c(=O)n(Cc3c(F)cccc3F)c2=O)c1F
70	COc1cccc(-n2c(=O)n(CCC(N)c3ccccc3)c(=O)n(Cc3c(F)cccc3F)c2=O)c1 (centres undefined)
580	COc1cccc(-n2c(=O)n(CCC(N)c3cccnc3)c(=O)n(Cc3c(F)cccc3F)c2=O)c1 (centres undefined)
> 10000	COc1cccc(-n2c(=O)n(CC3CCCCC3)c(=O)n(C[C@H](N)c3ccccc3)c2=O)c1F
630	COc1cccc(-n2c(=O)n(C[C@H](N)c3ccccc3)c(=O)n(C(C)c3c(F)cccc3F)c2=O)c1F (some centres undefined)
9	COc1cccc(-n2c(=O)n(Cc3c(F)cccc3F)c(=O)n(C[C@H](N)c3ccccc3)c2=O)c1F
73	COc1cccc(-n2c(=O)n(Cc3c(Cl)cccc3C#N)c(=O)n(C[C@H](N)c3ccccc3)c2=O)c1F
180	COc1cccc(-n2c(=O)n(CCC(N)c3ccccc3Cl)c(=O)n(Cc3c(F)cccc3F)c2=O)c1 (centres undefined)
36	COc1cccc(-n2c(=O)n(Cc3c(Cl)cccc3Cl)c(=O)n(C[C@H](N)c3ccccc3)c2=O)c1F
1500	COc1cccc(-n2c(=O)n(CC[C@H](N)CC(C)C)c(=O)n(Cc3c(F)cccc3F)c2=O)c1F

tested on: not listed separately; experiment: Intrinsic clearance in human liver microsomes(HLM) for metabolic stability; assay type: ADME, Microsome; conditions: read-out: CI

CLint scaled [mL/min/kg]	Structure (SMILES)
249	COc1cccc(-n2c(=O)n(Cc3ccccc3C#N)c(=O)n(C[C@H](N)c3ccccc3)c2=O)c1F
158	COc1cccc(-n2c(=O)n(Cc3c(F)cccc3Br)c(=O)n(C[C@H](N)c3ccccc3)c2=O)c1F
146	COc1cccc(-n2c(=O)n(Cc3ccccc3OC(F)(F)F)c(=O)n(C[C@H](N)c3ccccc3)c2=O)c1F
